Experimental data from paper PMC6637745 (Journal of medicinal chemistry, 2018).

Legend:
5-HT1A-1E = assay: NIMH-PDSP binding affinity panel; details: read-out: affinity
5-HT2A-2C = assay: NIMH-PDSP binding affinity panel; details: read-out: affinity
5-HT3-7 = assay: NIMH-PDSP binding affinity panel; details: read-out: affinity
A (adenosine) = assay: NIMH-PDSP binding affinity panel; details: read-out: affinity
α1A-1C = assay: NIMH-PDSP binding affinity panel; details: read-out: affinity
α2A-2C = assay: NIMH-PDSP binding affinity panel; details: read-out: affinity
β1–3 = assay: NIMH-PDSP binding affinity panel; details: read-out: affinity
AMPA = assay: NIMH-PDSP binding affinity panel; details: read-out: affinity
BZP (benzodiazepine) = assay: NIMH-PDSP binding affinity panel; details: read-out: affinity
Ca+ channel = assay: NIMH-PDSP binding affinity panel; details: read-out: affinity
CB1, CB2 = assay: NIMH-PDSP binding affinity panel; details: read-out: affinity; CB1, CB2 cannabinoid
D1-D5 = assay: NIMH-PDSP binding affinity panel; details: read-out: affinity; D1-D5 dopamine
DAT = DAT (Homo sapiens, UniProt Q01959); assay: NIMH-PDSP binding affinity panel
DOR = DOR (Homo sapiens, UniProt P41143); assay: NIMH-PDSP binding affinity panel
H1 = H1 (Homo sapiens, UniProt P35367); assay: NIMH-PDSP binding affinity panel
HERG = HERG (Homo sapiens, UniProt Q12809); assay: NIMH-PDSP binding affinity panel
GABA = assay: NIMH-PDSP binding affinity panel; details: read-out: affinity
[1] = biological target: EP (prostanoid receptors); assay: NIMH-PDSP binding affinity panel; details: read-out: affinity
I = assay: NIMH-PDSP binding affinity panel; details: read-out: affinity
KOP = KOP (Homo sapiens, UniProt P41145); assay: NIMH-PDSP binding affinity panel
KA (kainate) = assay: NIMH-PDSP binding affinity panel; details: read-out: affinity
M (muscarinic) = assay: NIMH-PDSP binding affinity panel; details: read-out: affinity
mGluR = assay: NIMH-PDSP binding affinity panel; details: read-out: affinity, metabotropic glutamate receptors
MDR1 = MDR1 (Homo sapiens, UniProt P08183); assay: NIMH-PDSP binding affinity panel
NET = NET (Homo sapiens, UniProt P23975); assay: NIMH-PDSP binding affinity panel
NK (neurokinin) = assay: NIMH-PDSP binding affinity panel; details: read-out: affinity
NMΔA = assay: NIMH-PDSP binding affinity panel; details: read-out: affinity
NOP = NOP (Homo sapiens, UniProt P41146); assay: NIMH-PDSP binding affinity panel
NT (neurotrophin) = assay: NIMH-PDSP binding affinity panel; details: read-out: affinity
oxytocin = oxytocin (Homo sapiens, UniProt P30559); assay: NIMH-PDSP binding affinity panel
PBR = PBR (Homo sapiens, UniProt P30536); assay: NIMH-PDSP binding affinity panel
PKC = assay: NIMH-PDSP binding affinity panel; details: read-out: affinity, protein kinase C
SERT = SERT (Homo sapiens, UniProt P31645); assay: NIMH-PDSP binding affinity panel
σ2 = σ2 (Homo sapiens, UniProt Q5BJF2); assay: NIMH-PDSP binding affinity panel
Na + channel = assay: NIMH-PDSP binding affinity panel; details: read-out: affinity
smoothened = smoothened (Homo sapiens, UniProt Q99835); assay: NIMH-PDSP binding affinity panel
VMAT 1,2 = assay: NIMH-PDSP binding affinity panel; details: read-out: affinity; VMAT 1,2, vesicular monoamine transporter
[2] = biological target: all other tested biogenic brain receptors, transporters, enzymes, and protein targets; assay: NIMH-PDSP binding affinity panel; details: all other tested targets except H4R and σ1R
[3] = rodents, blood; cited from earlier work
[4] = over 100 cancer patients including GBM; cited from earlier work
cancer animal models = details: variety of cancer animal models; cited from earlier work
[5] = Lipophilicity by shake flask method; format: physicochemical; details: 1-octanol / phosphate buffer, n = 4
How it was run: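 The [11C]-labelled test compound was partitioned between 1-octanol and freshly prepared phosphate buffer by shake flask, and the result expressed as log Poct/water.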

[6] = Stability in ethanol–saline formulation; format: physicochemical; details: 5% ethanol–saline formulation, sterile conditions, 4 h, n = 4
How it was run: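 The stability of the [11C]-labelled test compound was checked by reverse-phase HPLC with photodiode-array and sodium iodide radioactivity detectors.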

[7] = Baseline ex vivo biodistribution; format: in vivo, male white mice; details: mouse brain, followed by gradual washout
MT = assay: Blocking biodistribution with cold MPC-6827; format: in vivo, male white mice
How it was run: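 This was a blocking biodistribution. Unlabelled test compound (5 mg/kg iv) was given 20 min before tail-vein injection of the [11C] tracer at 100 ± 20 μCi in 10% ethanol–saline, with no anaesthesia. Tissues were harvested at 30 min, gamma-counted and expressed as %ID/g, with n = 3. Specific binding was taken from blocked versus baseline uptake.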

brain MT [8] = assay: microPET imaging in mice, baseline and blocking; format: in vivo, athymic nude male mice
How it was run: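 Mice were anaesthetised and transmission-scanned on a Trifoil PET/CT. The [11C] tracer (50 ± 10 μCi) was given by tail vein, followed by 60 min dynamic acquisition. Images were reconstructed with attenuation correction, Fourier rebinning and filtered back-projection, and summed over 0–60 min. In blocking scans, unlabelled test compound (5 mg/kg iv) was given before the tracer, with n = 3.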

brain MT [9] = assay: microPET imaging in rats; format: in vivo; details: male Sprague—Dawley rats, n = 2
How it was run: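 Anaesthetised Sprague–Dawley rats (n = 2) were transmission-scanned on a Trifoil PET/CT. The [11C] tracer (100 ± 20 μCi) was injected into the tail vein and acquired for 60 min. Reconstruction used attenuation correction, Fourier rebinning and filtered back-projection, and images were summed over 0–60 min.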

[10] = 30 min, MPC-6827 5 mg/kg iv 20 min prior to radioligand, n = 3

KOP, sequence (P41145 whole entry): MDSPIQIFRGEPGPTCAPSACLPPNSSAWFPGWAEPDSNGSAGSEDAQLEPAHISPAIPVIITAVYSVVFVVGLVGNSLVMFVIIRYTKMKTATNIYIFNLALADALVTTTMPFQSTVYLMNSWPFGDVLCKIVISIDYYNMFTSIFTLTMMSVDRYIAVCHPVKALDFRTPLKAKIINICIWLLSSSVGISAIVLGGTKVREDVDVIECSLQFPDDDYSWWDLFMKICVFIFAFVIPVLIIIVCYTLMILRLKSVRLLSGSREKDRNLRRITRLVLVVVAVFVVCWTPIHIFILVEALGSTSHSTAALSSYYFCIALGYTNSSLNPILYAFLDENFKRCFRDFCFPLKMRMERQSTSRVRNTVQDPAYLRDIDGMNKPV
oxytocin, sequence (P30559 whole entry): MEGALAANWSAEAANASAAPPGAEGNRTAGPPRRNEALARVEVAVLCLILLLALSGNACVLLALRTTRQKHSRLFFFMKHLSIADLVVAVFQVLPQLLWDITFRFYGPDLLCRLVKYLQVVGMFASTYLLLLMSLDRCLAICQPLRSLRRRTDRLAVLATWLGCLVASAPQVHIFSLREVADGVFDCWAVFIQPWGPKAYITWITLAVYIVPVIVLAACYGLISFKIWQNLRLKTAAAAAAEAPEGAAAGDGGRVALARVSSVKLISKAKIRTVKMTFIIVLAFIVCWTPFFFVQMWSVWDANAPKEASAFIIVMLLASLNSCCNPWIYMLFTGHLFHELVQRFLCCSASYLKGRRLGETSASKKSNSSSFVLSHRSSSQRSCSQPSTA
DAT, sequence (Q01959 whole entry, species assumed): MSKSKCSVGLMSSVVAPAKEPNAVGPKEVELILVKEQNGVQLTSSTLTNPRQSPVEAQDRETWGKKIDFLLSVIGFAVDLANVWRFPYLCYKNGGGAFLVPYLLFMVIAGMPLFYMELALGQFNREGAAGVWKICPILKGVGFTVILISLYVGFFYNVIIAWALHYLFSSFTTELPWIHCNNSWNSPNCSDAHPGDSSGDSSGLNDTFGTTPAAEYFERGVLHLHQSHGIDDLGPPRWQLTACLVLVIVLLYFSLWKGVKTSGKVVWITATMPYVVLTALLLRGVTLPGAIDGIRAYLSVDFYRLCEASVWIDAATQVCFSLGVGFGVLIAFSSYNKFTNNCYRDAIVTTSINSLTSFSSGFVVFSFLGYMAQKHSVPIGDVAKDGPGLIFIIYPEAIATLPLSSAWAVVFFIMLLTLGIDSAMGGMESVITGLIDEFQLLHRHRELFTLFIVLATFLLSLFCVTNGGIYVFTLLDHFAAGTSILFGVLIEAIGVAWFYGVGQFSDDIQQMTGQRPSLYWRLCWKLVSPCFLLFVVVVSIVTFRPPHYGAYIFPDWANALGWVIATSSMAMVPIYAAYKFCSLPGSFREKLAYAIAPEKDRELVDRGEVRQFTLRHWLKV
PBR, sequence (P30536 whole entry, species assumed): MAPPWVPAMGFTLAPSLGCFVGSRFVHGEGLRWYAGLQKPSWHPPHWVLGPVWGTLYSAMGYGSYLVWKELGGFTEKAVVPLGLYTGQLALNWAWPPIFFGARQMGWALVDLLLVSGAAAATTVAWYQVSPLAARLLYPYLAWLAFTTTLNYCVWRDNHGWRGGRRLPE
NOP, sequence (P41146 whole entry): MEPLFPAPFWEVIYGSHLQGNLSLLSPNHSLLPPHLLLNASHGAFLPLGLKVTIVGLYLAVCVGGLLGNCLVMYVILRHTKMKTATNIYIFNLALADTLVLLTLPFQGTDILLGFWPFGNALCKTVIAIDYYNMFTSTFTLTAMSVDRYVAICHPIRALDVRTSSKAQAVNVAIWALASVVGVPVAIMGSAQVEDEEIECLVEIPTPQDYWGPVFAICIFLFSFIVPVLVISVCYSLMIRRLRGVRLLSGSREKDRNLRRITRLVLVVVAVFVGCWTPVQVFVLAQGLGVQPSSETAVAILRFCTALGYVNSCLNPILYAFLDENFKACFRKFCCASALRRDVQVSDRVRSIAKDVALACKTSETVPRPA
HERG, sequence (Q12809 whole entry): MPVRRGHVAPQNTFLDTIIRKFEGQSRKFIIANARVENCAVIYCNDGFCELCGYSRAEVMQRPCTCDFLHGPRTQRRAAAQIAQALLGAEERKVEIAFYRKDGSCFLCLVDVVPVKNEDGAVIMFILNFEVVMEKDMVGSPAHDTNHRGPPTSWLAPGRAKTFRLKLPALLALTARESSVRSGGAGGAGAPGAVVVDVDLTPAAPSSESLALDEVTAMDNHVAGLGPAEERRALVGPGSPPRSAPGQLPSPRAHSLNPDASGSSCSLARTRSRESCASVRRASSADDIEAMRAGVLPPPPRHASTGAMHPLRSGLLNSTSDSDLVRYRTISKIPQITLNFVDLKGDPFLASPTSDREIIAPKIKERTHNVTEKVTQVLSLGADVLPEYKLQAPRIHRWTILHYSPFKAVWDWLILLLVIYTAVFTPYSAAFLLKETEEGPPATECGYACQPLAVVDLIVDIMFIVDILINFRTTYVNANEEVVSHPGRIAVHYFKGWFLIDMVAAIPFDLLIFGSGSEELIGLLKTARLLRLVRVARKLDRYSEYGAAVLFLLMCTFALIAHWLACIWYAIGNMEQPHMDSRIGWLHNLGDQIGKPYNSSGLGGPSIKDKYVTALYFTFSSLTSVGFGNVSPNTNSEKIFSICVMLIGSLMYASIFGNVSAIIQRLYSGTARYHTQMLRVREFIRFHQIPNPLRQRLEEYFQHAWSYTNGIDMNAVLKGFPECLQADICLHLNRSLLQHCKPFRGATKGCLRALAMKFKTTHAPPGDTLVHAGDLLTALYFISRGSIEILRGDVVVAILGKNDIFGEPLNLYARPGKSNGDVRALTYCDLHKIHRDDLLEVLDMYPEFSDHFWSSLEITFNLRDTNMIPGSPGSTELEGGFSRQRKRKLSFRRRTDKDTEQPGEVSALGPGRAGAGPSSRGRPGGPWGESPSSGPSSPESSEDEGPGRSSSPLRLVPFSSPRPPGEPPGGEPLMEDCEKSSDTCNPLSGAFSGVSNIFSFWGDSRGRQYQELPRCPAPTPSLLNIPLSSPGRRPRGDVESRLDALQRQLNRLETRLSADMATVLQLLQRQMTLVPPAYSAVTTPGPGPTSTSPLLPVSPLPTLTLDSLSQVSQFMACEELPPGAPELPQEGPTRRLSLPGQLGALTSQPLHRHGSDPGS
MDR1, sequence (P08183 whole entry, species assumed): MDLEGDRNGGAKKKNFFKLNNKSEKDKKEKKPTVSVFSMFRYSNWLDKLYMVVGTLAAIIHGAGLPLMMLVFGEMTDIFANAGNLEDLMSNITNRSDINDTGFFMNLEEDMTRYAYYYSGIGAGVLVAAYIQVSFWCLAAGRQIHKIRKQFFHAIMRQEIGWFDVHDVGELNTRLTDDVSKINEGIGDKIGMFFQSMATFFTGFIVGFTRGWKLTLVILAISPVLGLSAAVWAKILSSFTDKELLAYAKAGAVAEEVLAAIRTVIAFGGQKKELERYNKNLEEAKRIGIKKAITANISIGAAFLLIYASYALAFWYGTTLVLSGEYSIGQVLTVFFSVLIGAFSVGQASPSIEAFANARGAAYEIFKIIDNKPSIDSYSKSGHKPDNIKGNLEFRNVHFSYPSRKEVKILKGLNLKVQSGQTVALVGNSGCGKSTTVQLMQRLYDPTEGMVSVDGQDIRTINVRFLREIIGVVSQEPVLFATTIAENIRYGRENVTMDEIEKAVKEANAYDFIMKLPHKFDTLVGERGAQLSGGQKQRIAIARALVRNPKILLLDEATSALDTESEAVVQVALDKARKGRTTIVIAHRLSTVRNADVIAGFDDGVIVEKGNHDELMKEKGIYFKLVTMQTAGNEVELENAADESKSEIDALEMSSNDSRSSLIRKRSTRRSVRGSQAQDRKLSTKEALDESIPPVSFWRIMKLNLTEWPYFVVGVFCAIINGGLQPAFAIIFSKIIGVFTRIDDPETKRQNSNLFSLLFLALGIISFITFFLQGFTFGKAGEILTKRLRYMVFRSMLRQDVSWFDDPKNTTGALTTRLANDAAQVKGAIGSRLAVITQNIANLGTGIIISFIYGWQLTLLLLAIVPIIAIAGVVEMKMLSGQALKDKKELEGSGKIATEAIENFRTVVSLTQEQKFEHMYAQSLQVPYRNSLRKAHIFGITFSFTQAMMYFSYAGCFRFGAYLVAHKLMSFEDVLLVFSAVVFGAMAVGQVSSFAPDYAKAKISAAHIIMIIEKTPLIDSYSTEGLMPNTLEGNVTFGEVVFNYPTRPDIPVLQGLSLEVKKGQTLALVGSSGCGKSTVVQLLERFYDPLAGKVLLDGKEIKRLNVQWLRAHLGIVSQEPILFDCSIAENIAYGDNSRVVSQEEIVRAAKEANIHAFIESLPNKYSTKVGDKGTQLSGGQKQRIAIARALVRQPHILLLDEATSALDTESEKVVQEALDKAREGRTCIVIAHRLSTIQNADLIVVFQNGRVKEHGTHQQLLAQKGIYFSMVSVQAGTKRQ
σ2, sequence (Q5BJF2 whole entry): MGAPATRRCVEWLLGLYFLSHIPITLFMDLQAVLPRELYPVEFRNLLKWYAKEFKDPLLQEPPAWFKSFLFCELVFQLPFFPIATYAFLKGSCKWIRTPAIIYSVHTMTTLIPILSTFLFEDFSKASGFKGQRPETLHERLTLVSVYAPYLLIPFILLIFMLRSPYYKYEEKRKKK
DOR, sequence (P41143 whole entry): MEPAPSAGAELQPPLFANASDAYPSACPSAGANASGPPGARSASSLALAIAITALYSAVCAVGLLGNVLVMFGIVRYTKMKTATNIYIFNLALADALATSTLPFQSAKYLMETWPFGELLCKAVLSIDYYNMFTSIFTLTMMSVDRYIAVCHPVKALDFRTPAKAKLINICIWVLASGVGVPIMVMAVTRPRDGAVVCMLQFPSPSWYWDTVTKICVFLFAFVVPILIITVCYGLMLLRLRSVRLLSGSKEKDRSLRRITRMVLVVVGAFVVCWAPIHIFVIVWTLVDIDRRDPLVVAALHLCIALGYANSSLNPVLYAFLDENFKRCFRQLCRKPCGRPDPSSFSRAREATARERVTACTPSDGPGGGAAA

COc1ccc(N(C)c2nc(C)nc3ccccc23)cc1 [MPC-6827]
Ki (5-HT1A-1E): > 10 µM
Ki (5-HT2A-2C): > 10 µM
Ki (5-HT3-7): > 10 µM
Ki (A (adenosine)): > 10 µM
Ki (α1A-1C): > 10 µM
Ki (α2A-2C): > 10 µM
Ki (β1–3): > 10 µM
Ki (AMPA): > 10 µM
Ki (BZP (benzodiazepine)): > 10 µM
Ki (Ca+ channel): > 10 µM
Ki (CB1, CB2): > 10 µM
Ki (D1-D5): > 10 µM
Ki (DAT): > 10 µM
Ki (DOR): > 10 µM
Ki (H1): > 10 µM
Ki (HERG): > 10 µM
Ki (GABA): > 10 µM
Ki [1]: > 10 µM
Ki (I): > 10 µM
Ki (KOP): > 10 µM
Ki (KA (kainate)): > 10 µM
Ki (M (muscarinic)): > 10 µM
Ki (mGluR): > 10 µM
Ki (MDR1): > 10 µM
Ki (NET): > 10 µM
Ki (NK (neurokinin)): > 10 µM
Ki (NMΔA): > 10 µM
Ki (NOP): > 10 µM
Ki (NT (neurotrophin)): > 10 µM
Ki (oxytocin): > 10 µM
Ki (PBR): > 10 µM
Ki (PKC): > 10 µM
Ki (SERT): > 10 µM
Ki (σ2): > 10 µM
Ki (Na + channel): > 10 µM
Ki (smoothened): > 10 µM
Ki (VMAT 1,2): > 10 µM
Ki [2]: > 10 µM
plasma binding [3]: 98.2%
safety in human subjects [4]: proven to be safe
tumor growth in cancer animal models (cancer animal models): suppression of tumor growth

Cc1nc(N(C)c2ccc(O[11CH3])cc2)c2ccccc2n1 [[^11C]MPC-6827]
log Poct/water [5]: 3.8
stability in formulation [6]: stable
time of peak brain activity [7]: 5 min
specific binding in brain (MT; [10]): 70%
specific binding in heart (MT; [10]): 16%
specific binding in lungs (MT; [10]): 30%
specific binding in muscles (MT; [10]): 60%
specific binding in pancreas (MT; [10]): 20%
specific binding in the rest of the tested regions (MT; 30 min, regions other than brain, muscles, spleen, lungs, pancreas, heart): no significant specific binding
displacement of kidney and liver binding (MT; blocking with cold MPC-6827, mice): not displaced
ratio of specific to nonspecific binding in brain relative to muscle (MT; brain vs muscle, Figure 1B): 10 times
BBB penetration and brain retention (microPET) (brain MT [8]; athymic nude male mice, n = 3, 0–60 min): penetrates the BBB and shows excellent retention in mouse brain
radioligand binding in thyroid or salivary gland during blocking (microPET) (brain MT [8]; blocking with 5 mg/kg MPC-6827, mice): displaced
blocking of brain activity (microPET) (brain MT [8]; iv 5 mg/kg unlabeled MPC-6827, n = 3): substantially blocked
BBB penetration and brain retention (microPET) (brain MT [9]): BBB penetration and excellent retention
